Results pooled from the literature.
Each line is one published result; the experiments were not run side by side.
Target: Cytochrome P450 2C19 (CYP2C19, Homo sapiens, UniProt P33261)
Effect on: enzyme activity
Action: inhibitor

SMILES	technique	species	medium	time	pH	IC50
COc1ccc2cc3[n+](cc2c1OC)CCc1cc2c(cc1-3)OCO2						> 10 µM
CCc1cc(/C(C)=N/OCc2ccc(C3CCCCC3)c(C(F)(F)F)c2)ccc1CN1CC(C(=O)O)C1		human	liver microsomes	20 min		> 0.5 µM
CC1=CC(=O)C(C(C)C)=CC1=O	fluorescence				pH 7.4	3.6 µM
Nc1nc(N)c2nc(CNc3ccc(C(=O)c4ccccc4)cc3)cnc2n1	luciferase					25.1 µM
C[C@H]1CN(c2n[nH]c3nc(N[C@H]4CC[C@H](NS(=O)(=O)CCC(F)(F)F)CC4)ncc23)CCO1						> 100 µM
COc1ccc2c(Cc3ccccc3F)c3n(c(=O)c2c1OC)CCc1cc2c(cc1-3)OCO2						4.7 µM
COc1ccc2[nH]c([S+]([O-])Cc3ncc(C)c(OC)c3C)nc2c1 (stereo not drawn)	fluorescence					32 µM
C=CC(=O)Nc1cc(Nc2nccc(Nc3cc(Cl)c(F)cc3C(C)(C)O)n2)c(OC)cc1N1CC[C@@H](N(C)C)C1		human	liver microsomes			> 30 µM
CCN(Cc1cnc2nc(N)nc(N)c2n1)c1ccc(C(=O)c2ccccc2)cc1	luciferase					0.282 µM
COc1ccn2c(Nc3ccccc3F)c(-c3ccncn3)nc2c1						0.93 µM
Nc1nc(N)c2nc(CNc3ccc(C(=O)NCCc4ccccc4)cc3)cnc2n1	luciferase					15.1 µM
CCC(C)(C)C(=O)O[C@H]1C[C@@H](C)C=C2C=C[C@H](C)[C@H](CC[C@@H](O)C[C@@H](O)CC(=O)O)[C@H]21	fluorescence					> 100 µM
